Jurkat NFkB inh – inhibitors of the PMA/ionomycin-induced NF-kB reporter in Jurkat cells; PMA/ionomycin-induced NF-kB luciferase reporter, luminescence; inhibition, % at 4 µM; 0.53% of 330,000 active; AID 435003; in the data active means inhibition above about 50%
Mdm2 MdmX PPI – human Mdm2/MdmX binding inhibition. O15151+Q00987. SaOS-2 split-luciferase Mdm2/MdmX complementation, luminescence. inhibition, % at 8 µM. 3% of 330,000 active;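 active means inhibition of at least 50% at 8 µM in the primary screen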
Target sequence (O15151 whole entry, looked up): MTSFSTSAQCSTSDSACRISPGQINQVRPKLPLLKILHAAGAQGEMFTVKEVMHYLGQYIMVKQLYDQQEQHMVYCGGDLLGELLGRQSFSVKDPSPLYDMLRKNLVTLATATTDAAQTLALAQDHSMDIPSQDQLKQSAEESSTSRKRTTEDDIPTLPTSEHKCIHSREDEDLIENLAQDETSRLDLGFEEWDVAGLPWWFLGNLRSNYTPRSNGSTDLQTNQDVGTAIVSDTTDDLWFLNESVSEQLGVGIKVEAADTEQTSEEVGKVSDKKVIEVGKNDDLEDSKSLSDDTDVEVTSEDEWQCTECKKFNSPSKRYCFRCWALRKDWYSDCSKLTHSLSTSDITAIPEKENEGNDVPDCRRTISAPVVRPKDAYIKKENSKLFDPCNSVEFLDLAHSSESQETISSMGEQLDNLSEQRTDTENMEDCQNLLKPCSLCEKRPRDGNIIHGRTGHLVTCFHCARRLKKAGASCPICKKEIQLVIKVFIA
Target sequence (Q00987 whole entry, looked up): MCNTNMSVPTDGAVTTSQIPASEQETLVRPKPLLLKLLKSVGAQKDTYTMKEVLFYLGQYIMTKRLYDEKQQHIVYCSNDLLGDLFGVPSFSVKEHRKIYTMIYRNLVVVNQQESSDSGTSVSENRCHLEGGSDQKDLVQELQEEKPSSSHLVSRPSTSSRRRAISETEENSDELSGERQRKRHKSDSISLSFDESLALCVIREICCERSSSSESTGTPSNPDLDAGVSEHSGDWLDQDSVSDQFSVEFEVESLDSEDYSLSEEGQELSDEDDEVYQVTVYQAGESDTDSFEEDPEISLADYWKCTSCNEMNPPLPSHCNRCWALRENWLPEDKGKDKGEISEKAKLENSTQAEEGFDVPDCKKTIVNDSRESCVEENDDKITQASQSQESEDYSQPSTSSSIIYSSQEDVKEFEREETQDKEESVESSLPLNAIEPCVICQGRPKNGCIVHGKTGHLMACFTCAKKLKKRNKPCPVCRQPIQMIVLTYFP
aSyn 5UTR inh – MLPCN primary screen, SNCA 5' untranslated region. alpha-synuclein 5'UTR reporter, inhibitor activity. inhibition, % (tested at 7.5 µM). 0.82% of 300,000 active. AID 1813; in the data active means inhibition above about 60%;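 further: H4 neuroglioblastoma cells stably carrying SNCA 5'UTR luciferase fusion; 0% = DMSO wells and 100% = positive control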
697 NFkB inh – inhibitors of the PMA/ionomycin-induced NF-kB reporter in 697 B cells; inhibition, % at 4 µM; 697 B-cell NF-kB luciferase reporter, 16 h; 0.33% of 330,000 active; in the data active means inhibition above about 35%
VIM-2 inhibitor – blocks Pseudomonas aeruginosa VIM-2 metallo-beta-lactamase. AID 1527. 0.89% of 290,000 active. inhibition, % at 5.6 µM. purified VIM-2, nitrocefin hydrolysis, epi-absorbance fluorescence;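 active means inhibition above the mean of all tested compounds plus 3 SD, cutoff set per screening run, cut at about 7.5% in these data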;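 further: red hydrolysis product quenches plate fluorescence so inhibitors raise well fluorescence; 0% = enzyme with DMSO and 100% = DMSO without enzyme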
IMP-1 inh – inhibitors of Pseudomonas aeruginosa IMP-1 metallo-beta-lactamase; purified IMP-1, nitrocefin hydrolysis, epi-absorbance fluorescence; inhibition, % at 5.6 µM; 0.45% of 290,000 active; AID 1556;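 active means inhibition above the mean plus 3 SD of all compounds in the same screening run, cut at about 4.5% in these data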;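 further: 0% = IMP-1 with DMSO and 100% = DMSO wells lacking enzyme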
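System – purified recombinant IMP-1 beta-lactamase · Input – IMP-1 dispensed at 0.2 nM · Timing – 15 min preincubation plus 25 min reaction at 25 °C · Signal – Epi-absorbance fluorescence, 480 nm excitation, 530 nm emission · Measure – percent IMP-1 inhibition derived from blank-referenced optical density · Controls – Enzyme-plus-DMSO low control, enzyme-free DMSO high control · Replication – singlicate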
The depositor's hits bear a star; x = no result shown. Shown are actives, neighbours in structure and some others; about 4.7% of the full set was active somewhere.

SMILES | Jurkat NFkB inh | Mdm2 MdmX PPI | aSyn 5UTR inh | 697 NFkB inh | VIM-2 inhibitor | IMP-1 inh
COc1cccc(/C=C(\CC(=O)O)c2nc3ccccc3s2)c1 | -4.0 | 22.2 | -36.8 | 1.9 | 2.9 | -1.9
Cc1ccc(C)c2[nH]c(=O)c(CCNC(=O)CCc3ccccc3)cc12 | -0.2 | 10.4 | 15.3 | 2.4 | -3.6 | -4.3
Cc1cc(=O)oc(C)c1C(=O)OCC(=O)c1ccc(Cl)c(Cl)c1 | 11.4 | 4.5 | 11.4 | -28.2 | 1.0 | 5.3*
CN1CCN(c2nc(-c3ccccc3)c3cc(Cl)ccc3n2)CC1 | 6.3 | 19.2 | 1.4 | 23.0 | 3.7 | -3.7
COCc1n[nH]c(=S)n1-c1cccc2ccccc12 | 11.8 | 25.0 | x | 11.9 | 8.0* | -3.4
Nc1ccc(-c2nc3c(Cl)cc(N)cc3[nH]2)cc1 | 23.8 | 40.2 | 85.2* | -40.8 | -0.1 | -0.8
COc1ccc(N(C(=O)C(C)C)S(=O)(=O)c2ccc3ccccc3c2)cc1 | 11.3 | 9.9 | -10.1 | 16.4 | -0.6 | -5.1
COc1ccc(C2=CSC3=NCCN23)cc1OC | -2.6 | 24.5 | 14.4 | 4.2 | 9.0* | -3.5
Cc1cc(NC(=O)c2ccccc2)c(Cl)cc1N | -28.0 | 14.8 | 64.0* | 11.1 | -0.5 | -1.0
Cc1cc2c(c(=O)o1)C(CCC1CCCCC1)C(C#N)=C(N)O2 (stereo unspecified) | 14.0 | 21.4 | -8.5 | 13.9 | -2.0 | 11.2*
COc1ccc2cc(/C=N/NC(=O)c3ccc(CN(c4ccc(C)c(C)c4)S(C)(=O)=O)cc3)c(Cl)nc2c1 | 17.1 | 8.0 | 64.8* | 7.0 | -7.8 | -2.5
CCN(CC)c1ccc(C2=NNC(=O)CC2C)cc1[N+](=O)[O-] (stereo unspecified) | 2.8 | 23.4 | 98.5* | 21.0 | -0.2 | -2.8
CCN1CCN(c2cc(C)c3cc(NC(=S)NCCN(C)C)ccc3n2)CC1 | 13.1 | -11.5 | -5.1 | 18.4 | 4.0 | -3.1
CCOC(=O)C(=CNc1cc(Cl)c(-c2ccco2)c(Cl)c1)C(=O)OCC | 6.9 | -2.1 | 24.3 | 4.9 | 0.5 | 6.1*
Cc1ccc(S(=O)(=O)c2cc3c(=O)n4ccccc4nc3n(CCCN3CCOCC3)c2=N)cc1C | 6.5 | 22.1 | 19.9 | 5.5 | 10.1* | -0.6
Cc1ccc(N2C=Nc3ccc(C)c4nc(C)cc2c34)cc1 | 22.4 | 9.2 | 32.5 | -16.6 | 11.2* | -0.7
Cc1cccc(-c2nc3cc(NC(=O)C4CCCO4)ccc3o2)c1 (stereo unspecified) | x | x | 72.5* | x | -2.7 | -4.3
Oc1c(Br)cc(Br)cc1CNc1cnc2ccccc2c1 | -23.1 | -8.8 | 2.9 | -36.0 | 3.1 | 14.2*
O=C(/C=C/c1ccccc1)NC(=S)NNC(=O)c1cnccn1 | 15.3 | 44.6 | 86.6* | -16.6 | -2.2 | -4.5
O=C(Nc1ccc(Cl)cc1)Nc1cc([N+](=O)[O-])ccc1F | -18.9 | 48.5 | -26.4 | 10.2 | -0.8 | -1.9
Nc1nonc1C(=O)NCCN=Cc1cc(Cc2ccccc2)cc(Br)c1O | -3.5 | 21.7 | -0.1 | -13.1 | -4.2 | 8.7*
COc1ccc(NS(=O)(=O)c2ccc3oc(SC(C)C(N)=O)nc3c2)cc1 (stereo unspecified) | 16.4 | 27.8 | -12.0 | -39.9 | -3.8 | -1.0
CC(Oc1ccc2c3c(c(=O)oc2c1)CCC3)C(=O)NCc1cccnc1 (stereo unspecified) | -1.7 | 4.3 | -18.0 | -5.0 | 9.6* | -1.6
O=C(N/N=C/c1c[nH]c2ccccc12)c1cc(-c2ccc(-c3ccccc3)cc2)n[nH]1 | -22.3 | 44.4 | -145.6 | -51.2 | -2.2 | -1.0
CCOC(=O)c1cc(C#N)c(Oc2ccccc2OC)nc1-c1ccccc1 | 13.7 | 34.6 | -1.9 | 4.3 | -4.9 | -1.6
SMILES | Jurkat NFkB inh | Mdm2 MdmX PPI | aSyn 5UTR inh | 697 NFkB inh | VIM-2 inhibitor | IMP-1 inh
COc1ccc(CSc2nc3ccccc3c(=O)n2CCCN2CCOCC2)cc1F | -14.4 | 14.8 | -20.0 | -21.1 | -2.5 | -2.6
COc1ccc(-c2csc(NC(C)c3nc4cc(Cl)c(N5CCCCC5)cc4n3CCOCCO)n2)cc1 (stereo unspecified) | 22.1 | 31.1 | -18.1 | -17.2 | x | x
COc1ccc(CC(=O)NNC(=O)c2ccc(NC(C)=O)cc2)cc1 | -2.8 | 0.0 | 19.0 | 14.6 | -1.4 | 9.6*
COc1cccc(C(=O)NCCS(=O)(=O)N(C)Cc2ccccc2)c1 | -11.0 | 9.0 | -5.0 | 12.9 | x | x
O=c1[nH]cc(N=Cc2cc(Cl)cc(Cl)c2O)c(=O)[nH]1 | -6.9 | 15.3 | -7.4 | -10.7 | -0.4 | 11.5*
O=C(Nc1cccc(C(F)(F)F)c1)C1=CC=CN2CCS(=O)(=O)N=C12 | -5.9 | 12.7 | x | 6.6 | x | x
CC1(c2ccccc2)NC(=O)N(CC(=O)NC(=O)NC2CCCC2)C1=O (stereo unspecified) | 1.8 | -0.2 | 12.4 | 1.1 | -1.1 | -1.7
Cc1ccc(CN2CCN(Cc3ccc(Oc4ncccn4)cc3)CC2CCO)cc1 (stereo unspecified) | 7.8 | -6.2 | 8.6 | 12.3 | -2.3 | -3.1
CN(Cc1c(F)cccc1Cl)C(=O)CCc1c[nH]c2ccccc12 | 14.5 | -0.9 | -16.6 | -18.8 | 3.5 | -1.0
COc1ccc(OC)c(/C=N\NC(=O)c2ccc(-c3ccccc3)cc2)c1 | 4.7 | 4.4 | x | 20.6 | -2.5 | -1.5
CCc1ccc(NC(=O)CS(=O)CC(=O)Nc2ccc(N3CCOCC3)cc2)cc1 (stereo unspecified) | -0.4 | 9.8 | 20.8 | 2.0 | -1.0 | 36.2*
COCc1cc(CN2CCN(CCCc3ccccc3)C(CCO)C2)ccc1OC (stereo unspecified) | 8.6 | 6.9 | 4.9 | -1.6 | -1.2 | -1.8
O=C(O)c1ccc2c(c1)[C@@H]1C=CC[C@@H]1[C@H](c1ccccn1)N2 | 0.4 | 5.1 | 15.9 | 16.7 | -1.9 | 5.6*
CCc1n[nH]c(=S)n1/N=C/c1cc(OC)cc([N+](=O)[O-])c1O | 0.7 | 5.3 | 4.3 | 11.1 | -0.8 | 4.6*
CC(C)Oc1ccccc1C1Nc2ccccc2C(=O)N1c1ccc2c(c1)OCCO2 (stereo unspecified) | -101.1 | -62.2 | 68.1* | -156.1 | 2.0 | -0.5
CCOC(=O)c1ccccc1Nc1cc(C)nc2nc(C)nn12 | -3.9 | 23.6 | 3.7 | 7.4 | 9.5* | -1.9
COc1cc(/C=C2\COC/C(=C\c3cc(OC)c(OC)c(OC)c3)C2=O)cc(OC)c1OC | x | x | 103.4* | x | -3.1 | -1.3
O=C(COC(=O)c1ccc(Cl)c(S(=O)(=O)N2CCCC2)c1)NCc1ccccc1 | -7.8 | 23.8 | x | 3.2 | x | x
O=C1COc2ccc(C(=O)CSc3nnc(-c4cccs4)n3Cc3ccccc3)cc2N1 | -1.5 | -3.4 | -2.2 | -0.3 | 9.3* | -2.6
Cn1c(CNc2ccc(Cl)cc2)nc2ccccc21 | -19.8 | -28.7 | -176.4 | -16.1 | -1.6 | -5.0
COc1ccc(-c2cc3c(=O)n(CC(=O)Nc4cccc(Cl)c4)ncn3n2)cc1 | -7.6 | 0.0 | -6.2 | -16.6 | -6.4 | -1.6
Cc1ccc(/C=N/NC(=O)Cc2ccc(Cl)cc2)s1 | 38.9 | -2.0 | -29.2 | 2.5 | 0.6 | 1.5
COc1ccc(Nc2cc(C)nc3nc(C)nn23)c(OC)c1 | 2.6 | 25.9 | 14.5 | 10.3 | 12.2* | -3.1
Cc1ccc(OCC(O)Cn2c(N3CCCCC3)nc3c2c(=O)[nH]c(=O)n3C)cc1C (stereo unspecified) | -9.5 | 9.6 | 24.9 | -24.2 | -2.9 | -0.8
